Most compounds without a hit are left out; they make up all but 2.5% or so of the library.
MEKK2 mut-MEK5: signal of MEK5 binding to mutant human MEKK2 PB1 domain. 290,000 compounds, 0.35% hits. percent response, % at 10 µM. AID 1530. bead flow cytometry, Alexa488-MEK5 binding to MEKK2 mutant; in the data active = percent response above about 24%, passing the limit was not always enough
Efflux pump inh: blocks antifungal efflux pumps in multiplex yeast assay. 330,000 compounds, 0.44% hits. inhibition, % at 10 µM. S. cerevisiae Candida pump triplex, Nile Red efflux;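 active = plate passing quality check with inhibition over a set limit, or well fluorescence over plate mean plus 4 SD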;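 note: Nile Red retained in pooled yeast measured as flow cytometry median fluorescence; higher means more Nile Red kept so more efflux inhibition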
ABCG2 block: inhibitors of human ABCG2 transporter, ABCB1 counter-screen; Q9UNQ0; IgMXP3 cells, JC-1 efflux, flow cytometry; inhibition, % at 6.6 µM; 190,000 compounds, 0.1% hits; AID 1325;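 active = inhibition above 80%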
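Times: 10 min at 25 °C | Test system: Two drug-resistant human cell lines, ABCG2 and ABCB1 | Quantity: 3 million cells/mL final, two lines in 1:1 ratio | Signal: Flow cytometry, 530 nm JC-1 signal | Dosing: Compound at 6.6 µM | Controls: Nicardipine and DMSO wells | Reagent: JC-1 as fluorescent efflux pump substrate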
MEKK3 PB1 HTS: raises or lowers MEK5 binding to the human MEKK3 PB1 domain; binding response (% of control), % at 10 µM; bead-based flow cytometry, Alexa488-MEK5 binding to MEKK3; actives lie on both sides; 0 = blocked by unlabeled MEK5, 100 = vehicle; 290,000 compounds, 1.4% hits;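 active = binding response more than 3 SD above or below the average of its plate-row segment, actives on both sides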;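 note: Alexa488 bead fluorescence after subtracting the streptavidin-only scavenger bead signal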
Target sequence (Q99759 whole entry, looked up, the tested form may be a part): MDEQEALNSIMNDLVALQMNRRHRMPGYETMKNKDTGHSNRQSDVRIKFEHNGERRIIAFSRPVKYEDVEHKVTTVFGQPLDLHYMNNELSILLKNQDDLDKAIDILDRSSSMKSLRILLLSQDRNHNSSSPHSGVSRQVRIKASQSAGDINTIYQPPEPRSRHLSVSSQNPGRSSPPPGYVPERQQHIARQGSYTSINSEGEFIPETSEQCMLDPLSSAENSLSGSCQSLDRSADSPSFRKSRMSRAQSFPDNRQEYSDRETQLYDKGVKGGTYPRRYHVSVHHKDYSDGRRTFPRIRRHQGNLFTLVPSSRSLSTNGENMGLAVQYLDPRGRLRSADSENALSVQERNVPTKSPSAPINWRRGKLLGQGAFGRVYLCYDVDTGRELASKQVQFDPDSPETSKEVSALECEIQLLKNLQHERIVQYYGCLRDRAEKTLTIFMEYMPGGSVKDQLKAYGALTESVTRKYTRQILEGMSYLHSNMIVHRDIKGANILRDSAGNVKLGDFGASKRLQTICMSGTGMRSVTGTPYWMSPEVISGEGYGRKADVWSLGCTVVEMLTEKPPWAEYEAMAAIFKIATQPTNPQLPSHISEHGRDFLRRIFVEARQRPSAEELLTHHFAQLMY
MEKK2 WT-MEK5: raises or lowers MEK5 binding to wildtype human MEKK2 PB1 domain | Q9Y2U5 | bead flow cytometry, Alexa488-MEK5 binding to MEKK2 WT; actives lie on both sides | binding response (% of control), % at 10 µM | 290,000 compounds, 1.1% hits | AID 1531; in the data active = binding response below about 67% or above about 130%
ABCB1 block: inhibitors of human ABCB1 transporter, ABCG2 counter-screen; P08183; CCRF-Adr cells, JC-1 efflux, flow cytometry; inhibition, % at 6.6 µM; 190,000 compounds, 0.067% hits; in the data active = inhibition above about 40%;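 note: higher value means more JC-1 retained so stronger ABCB1 efflux block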
MEKK2wt confirm: raises or lowers MEK5 binding to wildtype human MEKK2, retest. shares compounds with MEKK3 PB1 HTS. bead flow cytometry, Alexa488-MEK5 binding to MEKK2 WT; actives lie on both sides. 5,900 compounds, 2.4% hits. binding response (% of control), % at 10 µM; in the data active = binding response below about 16% or above about 210%; inactive = in between
MEKK2mut-MEK5: signal of MEK5 binding to mutant human MEKK2, retest; AID 1893; shares compounds with MEKK3 PB1 HTS; 5,900 compounds, 2% hits; bead flow cytometry, Alexa488-MEK5 binding to MEKK2 mutant; percent response, % at 10 µM; in the data active = percent response mostly above about 71%, no sharp cut-off; inactive = mostly below about 38%;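 note: higher means compound restores mutant binding toward wildtype level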
MEKK3-MEK5 inh: MEKK3-MEK5 PB1 inhibition, single concentration confirmation. bead flow cytometry, Alexa488-MEK5 binding to MEKK3; hits give low values. 5,900 compounds, 1.8% hits. shares compounds with MEKK3 PB1 HTS. binding response (% of control), % at 10 µM;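 active = binding response below 72% of control, or above a set upper limit, though filed actives all read lower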;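 note: lower values mean stronger disruption of MEK5 binding to MEKK3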
Numbers stand for hits; [ ] = dose if it differs, or a comment.

How did CC1CC(C)CN(CC(O)COCc2ccccc2F)C1 (stereo not drawn) do in these assays?
MEKK2 mut-MEK5: inactive; Efflux pump inh: inactive; MEKK3 PB1 HTS: inactive; MEKK2 WT-MEK5: inactive

How did Cc1ccc(C2OC(=O)C=C2c2ccccc2)cc1 (stereo not drawn) do in these assays?
Efflux pump inh: inactive

Results for CCOC(=O)N1CCC(N(CCN(C)C)C(=S)Nc2ccccc2C)CC1 ?
MEKK2 mut-MEK5: inactive; Efflux pump inh: inactive; ABCG2 block: inactive; MEKK3 PB1 HTS: 130.0; MEKK2 WT-MEK5: inactive; ABCB1 block: inactive; MEKK2wt confirm: inactive; MEKK2mut-MEK5: inactive; MEKK3-MEK5 inh: inactive

How did Cc1cccc(NC(=S)NCCCN2CCOCC2)c1 do in these assays?
MEKK2 mut-MEK5: inactive; Efflux pump inh: inactive; ABCG2 block: inactive; MEKK3 PB1 HTS: 138.0; MEKK2 WT-MEK5: inactive; ABCB1 block: inactive; MEKK2wt confirm: inactive; MEKK2mut-MEK5: inactive; MEKK3-MEK5 inh: inactive

How did CN(C)CCNc1ncnc2c1sc1nc(N3CCOCC3)c3c(c12)CC(C)(C)SC3 do in these assays?
MEKK2 mut-MEK5: inactive; Efflux pump inh: inactive; ABCG2 block: inactive; MEKK3 PB1 HTS: inactive; MEKK2 WT-MEK5: 141.0; ABCB1 block: inactive; MEKK2wt confirm: inactive; MEKK2mut-MEK5: inactive; MEKK3-MEK5 inh: inactive

What do the screens show for `CCOC(=O)C(=CNc1ccc(NC2=NCC(C)S2)cc1)C(=O)OCC` (stereo not drawn)?
MEKK2 mut-MEK5: inactive; Efflux pump inh: inactive; ABCG2 block: inactive; MEKK3 PB1 HTS: 138.0; MEKK2 WT-MEK5: inactive; ABCB1 block: inactive; MEKK2wt confirm: inactive; MEKK2mut-MEK5: inactive; MEKK3-MEK5 inh: inactive

Results for O=C(O)c1cccc(-n2cccc2/C=C2/NC(=O)N(c3ccc(Cl)cc3)C2=O)c1 ?
MEKK2 mut-MEK5: inactive; ABCG2 block: inactive; MEKK3 PB1 HTS: 74[inhibitor]; MEKK2 WT-MEK5: 63[inhibitor]; ABCB1 block: inactive; MEKK2wt confirm: inactive; MEKK2mut-MEK5: inactive; MEKK3-MEK5 inh: inactive

Results for CC(C)NCC(O)COc1ccc(Br)cc1 (stereo not drawn) ?
MEKK2 mut-MEK5: inactive; Efflux pump inh: inactive; ABCG2 block: inactive; MEKK3 PB1 HTS: inactive; MEKK2 WT-MEK5: inactive; ABCB1 block: inactive

What do the screens show for `COc1ccc(N(CC(=O)N2CCN(C)CC2)S(=O)(=O)c2cc(C)ccc2OC)cc1Cl`?
MEKK2 mut-MEK5: inactive; Efflux pump inh: inactive; MEKK3 PB1 HTS: inactive; MEKK2 WT-MEK5: inactive

Results for Cn1c(=O)c2ncn(CC(=O)N/N=C/c3ccco3)c2n(C)c1=O ?
MEKK2 mut-MEK5: inactive; Efflux pump inh: inactive; ABCG2 block: inactive; MEKK3 PB1 HTS: 140; MEKK2 WT-MEK5: inactive; ABCB1 block: inactive; MEKK2wt confirm: inactive; MEKK2mut-MEK5: inactive; MEKK3-MEK5 inh: inactive

What do the screens show for `O=C(CN1C(=O)C(=O)c2ccccc21)NC1CCCCC1`?
MEKK2 mut-MEK5: inactive; Efflux pump inh: inactive; ABCG2 block: inactive; MEKK3 PB1 HTS: 48[inhibitor]; MEKK2 WT-MEK5: inactive; ABCB1 block: inactive; MEKK2wt confirm: inactive; MEKK2mut-MEK5: inactive; MEKK3-MEK5 inh: inactive

What do the screens show for `CC(C)CNC(=O)COC(=O)CNC(=O)c1cc(Cl)cc([N+](=O)[O-])c1`?
MEKK2 mut-MEK5: inactive; Efflux pump inh: inactive; ABCG2 block: inactive; MEKK3 PB1 HTS: 149.0; MEKK2 WT-MEK5: inactive; ABCB1 block: inactive; MEKK2wt confirm: inactive; MEKK2mut-MEK5: inactive; MEKK3-MEK5 inh: inactive

What do the screens show for `CC(C(=O)O)c1ccc(N2Cc3ccccc3C2=O)cc1` (stereo not drawn)?
MEKK2 mut-MEK5: inactive; Efflux pump inh: inactive; ABCG2 block: inactive; MEKK3 PB1 HTS: inactive; MEKK2 WT-MEK5: inactive; ABCB1 block: inactive

From PubChem BioAssay
